Measurements published in ChEMBL document CHEMBL1123488, “Agents for the treatment of brain edema. 2. [(2,3,9,9a-Tetrahydro-3-oxo-9a-substituted-1H-fluoren-7-yl)oxy]+ ++alkanoi c acids and some of their analogues” (J Med Chem, 1986).
Where “and” joins values, the source holds several entries; their conditions need not be identical. Equal values may be shown once.

How the values were obtained:
[1] = tested on: Felis catus; assay: In vivo activity in the acceleration-deceleration head injury assay at dose of 10 mg/kg; 6/16
[2] = species: Cavia porcellus; assay: Compound was tested for inhibition of potassium ion uptake in guinea pig cerebrocortical slices at concentration of (10e-9) M; format: functional
[3] = species: Cavia porcellus; assay: Compound was tested for inhibition of chloride ion uptake in guinea pig cerebrocortical slices at concentration of (10e-7) M; format: functional
Outline: (§1)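 Slices were incubated 60 min at 22 °C in 27 mM K+ medium with 5 mM HCO3- added for the last 40 min, with the compound present throughout. Slices were then filtered off, reweighed and homogenized (10% w/v) in 1 N perchloric acid. The supernatant was assayed for electrolytes, expressed as µmol/g initial wet weight. Two-tailed t-test versus 27 K + HCO3-.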

[4] = species: Felis catus; assay: Compound was tested for inhibition of HCO3- dependent swelling of cat cerebrocortical slices at concentration of (10e-10) M; format: functional
Outline: (§2)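 Cerebrocortical slices were weighed and incubated in Warburg flasks at 22 °C in medium of KCl 27, NaCl 100, glucose 10 and KH2PO4 1.2 mmol/L (27 mM K+ HEPES). HCO3- (5 mM) was added from the side arm for the final 40 min, and the compound was present throughout the 60 min. Swelling = (final − initial wet weight)/initial wet weight × 100. Two-tailed t-test versus 27 K + HCO3-.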

[5] = species: Felis catus; assay: Compound was tested for inhibition of chloride ion uptake in cat cerebrocortical slices at concentration of (10e-13) M; format: functional
Outline: as §1

[6] = species: Felis catus; assay: Compound was tested for inhibition of HCO3- dependent swelling of cat cerebrocortical slices at concentration of (10e-12) M; format: functional
Outline: as §2

[7] = species: Cavia porcellus; assay: Compound was tested for inhibition of chloride ion uptake in guinea pig cerebrocortical slices at concentration of (10e-11) M; format: functional
Outline: as §1

[8] = species: Rattus norvegicus; assay: Compound was tested for inhibition of potassium ion uptake in rat cerebrocortical slices at concentration of (10e-4) M; format: functional
[9] = species: Cavia porcellus; assay: Compound was tested for inhibition of HCO3- dependent swelling of guinea pig cerebrocortical slices at concentration of (10e-11) M; format: functional
Outline: as §2

[10] = species: Felis catus; assay: Compound was tested for inhibition of sodium ion uptake in cat cerebrocortical slices at concentration of (10e-12) M; format: functional
[11] = species: Cavia porcellus; assay: Compound was tested for inhibition of potassium ion uptake in guinea pig cerebrocortical slices at concentration of (10e-6) M; format: functional
Outline: as §1

[12] = species: Felis catus; assay: Compound was tested for inhibition of HCO3- dependent swelling of cat cerebrocortical slices at concentration of (10e-8) M; format: functional
Outline: as §2

[13] = species: Cavia porcellus; assay: Compound was tested for inhibition of chloride ion uptake in guinea pig cerebrocortical slices at concentration of (10e-12) M; format: functional
Outline: as §1

[14] = species: Cavia porcellus; assay: Compound was tested for inhibition of chloride ion uptake in guinea pig cerebrocortical slices at concentration of (10e-9) M; format: functional
Outline: as §1

[15] = species: Rattus norvegicus; assay: Compound was tested for inhibition of HCO3- dependent swelling of rat cerebrocortical slices at concentration of (10e-3) M; format: functional
Outline: as §2

[16] = species: Rattus norvegicus; assay: Compound was tested for inhibition of potassium ion uptake in rat cerebrocortical slices at concentration of (10e-3) M; format: functional
[17] = tested on: Rattus norvegicus; assay: In vivo activity in the acceleration-deceleration head injury assay at dose of 10 mg/kg; format: functional
Outline: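 Cat acceleration-deceleration head injury model. Drug given intravenously 20 min after the acceleration-deceleration event, before the hypoxemia period. Animals were matched in pairs by sex and run together; one was randomly assigned to drug, the other served as control. Deaths were counted over 24 h after trauma, excluding animals dying during the procedure or hypoxemia. Mortality was compared by χ² analysis.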

[18] = species: Felis catus; assay: In vitro concentration required for 50% inhibition of swelling of cat cerebrocortical slices; format: functional; settings: read-out: I50
Outline: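 Cat cortical slices were weighed and incubated 60 min at 22 °C in 27 mM K+ medium, with HCO3- added for the last 40 min and inhibitor present throughout. Swelling = (final − initial wet weight)/initial wet weight × 100. The HCO3−-dependent increment was taken as the target. I50 is the molarity giving 50% inhibition, read from the concentration–response curve.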

[19] = species: Cavia porcellus; assay: Compound was tested for inhibition of HCO3- dependent swelling of guinea pig cerebrocortical slices at concentration of (10e-12) M; format: functional
Outline: as §2

[20] = species: Felis catus; assay: Compound was tested for inhibition of HCO3- dependent swelling of cat cerebrocortical slices at concentration of (10e-11) M; format: functional
Outline: as §2

[21] = species: Felis catus; assay: Compound was tested for inhibition of chloride ion uptake in cat cerebrocortical slices at concentration of (10e-11) M; format: functional
Outline: as §1

[22] = species: Felis catus; assay: Compound was tested for inhibition of HCO3- dependent swelling of cat cerebrocortical slices at concentration of (10e-9) M; format: functional
Outline: as §2

[23] = species: Rattus norvegicus; assay: Compound was tested for inhibition of HCO3- dependent swelling of rat cerebrocortical slices at concentration of (10e-6) M; format: functional
Outline: as §2

[24] = tested on: Felis catus; assay: In vivo activity in the acceleration-deceleration head injury assay at dose of 1 mg/kg; 12/25
[25] = species: Felis catus; assay: Compound was tested for inhibition of K+ ion uptake in cat cerebrocortical slices at concentration of (10e-12) M; format: functional
Outline: as §1

[26] = species: Rattus norvegicus; assay: Compound was tested for inhibition of chloride ion uptake in rat cerebrocortical slices at concentration of (10e-3) M; format: functional
Outline: as §1

[27] = species: Felis catus; assay: Compound was tested for inhibition of sodium ion uptake in cat cerebrocortical slices at concentration of (10e-11) M; format: functional
[28] = tested on: Felis catus; assay: In vivo activity in the acceleration-deceleration head injury assay at dose of 5 mg/kg; 1/19
[29] = species: Cavia porcellus; assay: Compound was tested for inhibition of potassium ion uptake in guinea pig cerebrocortical slices at concentration of (10e-11) M; format: functional
Outline: as §1

[30] = species: Cavia porcellus; assay: Compound was tested for inhibition of chloride ion uptake in guinea pig cerebrocortical slices at concentration of (10e-6) M; format: functional
Outline: as §1

[31] = species: Cavia porcellus; assay: Compound was tested for inhibition of HCO3- dependent swelling of guinea pig cerebrocortical slices at concentration of (10e-7) M; format: functional
Outline: as §2

[32] = species: Felis catus; assay: Compound was tested for inhibition of HCO3- dependent swelling of cat cerebrocortical slices at concentration of (10e-13) M; format: functional
Outline: as §2

[33] = species: Rattus norvegicus; assay: Compound was tested for inhibition of sodium ion uptake in rat cerebrocortical slices at concentration of (10e-3) M; format: functional
[34] = species: Cavia porcellus; assay: Compound was tested for inhibition of chloride ion uptake in guinea pig cerebrocortical slices at concentration of (10e-10) M; format: functional
Outline: as §1

[35] = species: Rattus norvegicus; assay: Compound was tested for inhibition of potassium ion uptake in rat cerebrocortical slices at concentration of (10e-8) M; format: functional
[36] = species: Cavia porcellus; assay: Compound was tested for inhibition of sodium ion uptake in guinea pig cerebrocortical slices at concentration of (10e-6) M; format: functional
[37] = species: Felis catus; assay: Compound was tested for inhibition of K+ ion uptake in cat cerebrocortical slices at concentration of (10e-8) M; format: functional
Outline: as §1

CCCC12CCC(=O)C=C1c1c(cc(OCC(=O)O)c(Cl)c1Cl)C2 (single isomer, unassigned; (+))
Deaths [1]: 6
Activity [2]: 95.9
Activity [3]: 115.4
Swelling [4]: 19.5%
Activity [5]: 98.5
Swelling [6]: 21.3%
Activity [7]: 94.8
Activity [8]: 73.7
Swelling [9]: 27.6%
Activity [10]: 96.4
Activity [11]: 95
Swelling [12]: 18.6%
Activity [13]: 100.5
Activity [14]: 105.2
Swelling [15]: 19.1%
Activity [16]: 60.2
Mortality [17]: 37.5% and 79%
IC50 [18]: 20 pM
Swelling [19]: 30.9%
Swelling [20]: 19.1%
Activity [21]: 87.9
Swelling [22]: 18.3%
Swelling [23]: 22.7%
Deaths [24]: 12
Activity [25]: 90.9
Activity [26]: 106.3
Activity [27]: 86.4
Deaths [28]: 1
Activity [29]: 88.9
Activity [30]: 103.8
Swelling [31]: 26.4%
Swelling [32]: 27.3%
Activity [33]: 132.4
Activity [34]: 101.4
Activity [35]: 75.4
Activity [36]: 115
Activity [37]: 83.8
